ChEMBL document CHEMBL3870310, “Design, synthesis and evaluation of pyrazole derivatives as non-nucleoside hepatitis B virus inhibitors” (Eur J Med Chem, 2016)

Assays:
Hepatitis B virus [1] = assay: Antiviral activity against Hepatitis B virus infected in human HepG2.2.15 cells assessed as inhibition of HBeAg secretion by ELISA; assay type: functional, cell-based
Procedure, shortened: (§1)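 Supernatant from HepG2.2.15 cultures aspirated and HBeAg or HBsAg measured with a diagnostic ELISA kit, absorbance read on a plate reader. Inhibition (%) = (A normal cell group − A experimental group)/[…] × 100; IC50 is the concentration giving 50% inhibition of antigen secretion. Lamivudine positive control.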

[2] = Selectivity index, ratio of CC50 for human HepG2.2.15 cells to IC50 for Hepatitis B virus infected in human HepG2.2.15 cells assessed as inhibition of HBeAg secretion; assay type: functional
Procedure, shortened: (§2)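 SI = CC50 (CCK-8, HepG2.2.15, 8 days) divided by IC50 for inhibition of HBeAg or HBsAg secretion measured by ELISA in HepG2.2.15 supernatants.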

Hepatitis B virus [3] = assay: Antiviral activity against Hepatitis B virus infected in human HepG2.2.15 cells assessed as inhibition of HBsAg secretion by ELISA; assay type: functional, cell-based; procedure, shortened: as §1
[4] = Selectivity index, ratio of CC50 for human HepG2.2.15 cells to IC50 for Hepatitis B virus infected in human HepG2.2.15 cells assessed as inhibition of HBsAg secretion; assay type: functional; procedure, shortened: as §2
[5] = Cytotoxicity against human HepG2.2.15 cells assessed as decrease in cell viability after 8 days by CCK-8 assay; assay type: toxicity, cell-based, HepG2 2.2.15
Procedure, shortened: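 HepG2.2.15 cells (HBV-transgenic human hepatoma) cultured in triplicate for 8 days with five doses of compound; untreated cells as controls. CCK-8 reagent added 0.5 h before end of culture, absorbance read at 450 nm, percent cell death calculated; CC50 is the concentration killing 50% of cells.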

Hepatitis B virus [6] = assay: Antiviral activity against Hepatitis B virus infected in human HepG2.2.15 cells assessed as inhibition of viral DNA replication after 8 days by real-time fluorescent PCR method; assay type: functional, cell-based; settings: HepG2.2.15, 192 h
Procedure, shortened: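 HepG2.2.15 cells exposed to compounds […] for 8 days; 100 µL culture supernatant added to extraction buffer, boiled 10 min, centrifuged 10 min, and aliquots assayed for extracellular HBV DNA by fluorescent-probe real-time quantitative PCR kit. Lamivudine positive control.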

[7] = Cytotoxicity against human HepG2.2.15 cells assessed as decrease in cell viability after 8 days by CCK-8 assay
Hepatitis B virus [8] = assay: Antiviral activity against Hepatitis B virus infected in human HepAD38 cells assessed as inhibition of viral DNA replication; assay type: functional, cell-based
[9] = Cytotoxicity against human HepAD38 cells; assay type: toxicity, cell-based
Hepatitis B virus [10] = assay: Antiviral activity against Hepatitis B virus; assay type: functional

IC50 (Hepatitis B virus [1]) [µM] | IC50 (Hepatitis B virus [3]) [µM] | IC50 (Hepatitis B virus [6]) [µM] | IC50 (Hepatitis B virus [8]) [µM] | IC50 (Hepatitis B virus [10]) [µM] | Structure (SMILES) | Ratio CC50/IC50 [2] | Ratio CC50/IC50 [4] | CC50 at 192 h [5] [µM] | IC50 at 8 days [7] [µM] | IC50 [9] [µM]
31.6 | 34.7 | 1.33 | – | – | CC(C)Cc1sc(-c2nccs2)nc1C(=O)NCc1ccc(F)cc1 | 1.63 | 1.48 | 51.5 | 50.4 | –
59.4 | 63.3 | – | – | – | CCOC(=O)c1cn(-c2cccc([N+](=O)[O-])c2)nc1CC(C)C | – | 0.94 | 59.3 | – | –
71.2 | > 100 | – | – | – | CC(C)Cc1nn(-c2cccc(F)c2)cc1C(=O)NCc1ccncc1 | >1.41 | – | > 100 | – | –
26 | 50.1 | – | – | – | CC(C)Cc1nn(-c2nccs2)cc1C(=O)NCc1ccccc1F | >3.85 | >2 | > 100 | – | –
– | – | – | 0.13 | – | COc1ccccc1/C(Br)=C(/NC(=O)c1ccc([N+](=O)[O-])cc1)C(=O)N1CCCCC1 | – | – | – | – | > 51
– | – | 1.1 | – | – | CCOC(=O)c1nc(-c2cncs2)sc1CC(C)C | – | – | – | – | –
34 | 51.9 | – | – | – | CC(C)Cc1nn(-c2cccc(F)c2)cc1C(=O)NNc1ccc(F)cc1 | 1.34 | – | 45.4 | – | –
> 100 | > 100 | – | – | – | CC(C)Cc1nn(-c2nccs2)cc1C(=O)NCc1ccc(C(F)(F)F)cc1 | – | – | > 100 | – | –
24.7 | 25.9 | – | – | – | CC(C)Cc1nn(-c2cccc(F)c2)cc1C(=O)Nc1ccc(F)cc1 | 1.47 | 1.4 | 36.2 | – | –
> 100 | > 100 | – | – | – | CCOC(=O)c1cn(-c2ccc([N+](=O)[O-])cc2)nc1CC(C)C | – | – | > 100 | – | –
71.6 | 68.5 | – | – | – | CCOC(=O)c1cn(-c2ccc(OC)cc2)nc1CC(C)C | 1.08 | 1.12 | 77.1 | – | –
82.3 | 94.8 | – | – | – | CCOC(=O)c1cn(-c2ccccc2F)nc1CC(C)C | >1.21 | >1.05 | > 100 | – | –
31.4 | 44.5 | – | – | – | CC(C)Cc1nn(-c2nccs2)cc1C(=O)NCc1ccc(F)cc1 | >3.18 | >2.25 | > 100 | – | –
> 100 | > 100 | – | – | – | CC(C)Cc1nn(-c2nccs2)cc1C(=O)NCc1ccc(N)cc1 | – | – | > 100 | – | –
2.22 | 24.3 | – | – | – | CC(C)Cc1nn(-c2nccs2)cc1C(=O)Nc1ccc(F)cc1 | 37.69 | 3.44 | 83.7 | – | –
44.8 | 57.6 | – | – | – | COc1ccc(CONC(=O)c2cn(-c3cccc(F)c3)nc2CC(C)C)cc1 | 1.52 | 1.18 | 67.9 | – | –

IC50 (Hepatitis B virus [1]) [µM] | IC50 (Hepatitis B virus [3]) [µM] | IC50 (Hepatitis B virus [6]) [µM] | IC50 (Hepatitis B virus [8]) [µM] | IC50 (Hepatitis B virus [10]) [µM] | Structure (SMILES) | Ratio CC50/IC50 [2] | Ratio CC50/IC50 [4] | CC50 at 192 h [5] [µM] | IC50 at 8 days [7] [µM] | IC50 [9] [µM]
38.5 | 38.6 | – | – | – | CC(C)Cc1nn(-c2cccc(F)c2)cc1C(=O)NCc1ccccc1 | 2.23 | 2.23 | 85.9 | – | –
70.6 | 63.3 | – | – | – | CCOC(=O)c1cn(-c2cccc(OC)c2)nc1CC(C)C | 1 | 1.11 | 70.5 | – | –
< 6.25 | 49.3 | – | – | – | CCOC(=O)c1cn(-c2ccccc2[N+](=O)[O-])nc1CC(C)C | >0.78 | 0.1 | 4.85 | – | –
86.2 | > 100 | – | – | – | CC(C)Cc1nn(-c2nccs2)cc1C(=O)NCc1ccc(O)cc1 | >1.16 | – | > 100 | – | –
95.7 | > 100 | – | – | – | COc1ccc(CNC(=O)c2cn(-c3nccs3)nc2CC(C)C)cc1 | >1.05 | – | > 100 | – | –
> 100 | > 100 | – | – | – | CCOC(=O)c1cn(-c2ccc(F)cc2)nc1CC(C)C | – | – | > 100 | – | –
17.2 | 58.8 | – | – | – | CC(C)Cc1nn(-c2nccs2)cc1C(=O)NCc1cccc(F)c1 | >5.8 | >1.7 | > 100 | – | –
> 100 | > 100 | – | – | – | CCOC(=O)c1cn(-c2nccs2)nc1CC(C)C | – | – | > 100 | – | –
> 100 | > 100 | – | – | – | CCOC(=O)c1cn(-c2ccc(C(=O)O)cc2)nc1CC(C)C | – | – | > 100 | – | –
> 100 | > 100 | – | – | – | CC(C)Cc1nn(-c2cccc(F)c2)cc1C(=O)NCC1CCN(C(=O)OC(C)(C)C)CC1 | – | – | > 100 | – | –
– | – | – | – | < 0.05 | CCOC(=O)c1nc(-c2cccc(F)c2)sc1CC(C)C | – | – | – | – | –
> 100 | > 100 | – | – | – | CC(C)Cc1nn(-c2cccc(F)c2)cc1C(=O)NCc1ccc(F)cc1 | – | – | > 100 | – | –
– | – | 76.4 | – | – | COC(=O)c1nc(-c2cnc([C@@H](NC(=O)c3cccs3)C(C)C)s2)oc1C | – | – | – | – | –
8.84 | 41.8 | – | – | – | CC(C)Cc1nn(-c2nccs2)cc1C(=O)NCc1ccc(F)cc1F | 9.46 | 2 | 83.6 | – | –
47.9 | 41.9 | – | – | – | CCOC(=O)c1cn(-c2cccc(C(=O)O)c2)nc1CC(C)C | 0.15 | 0.17 | 7.1 | – | –
> 100 | > 100 | – | – | – | Nc1ccn([C@@H]2CS[C@H](CO)O2)c(=O)n1 [LAMIVUDINE] | – | – | > 100 | – | –
